The species named for one assay is Homo sapiens. As to the kind of experiment: Inhibition of ADP-induced human platelet aggregation. In kind it is functional, organism-based. In short, it runs like this: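 Human blood drawn into 1/10 volume 3.8% sodium citrate, spun 10 min at 140g for platelet-rich plasma; compound in DMSO added to PRP 3 min before ADP (5.86 μM); aggregation followed by Born aggregometry (Mustard modification) against vehicle controls; IC50 from dose-response curves.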

A further assay concerns the target Prostacyclin receptor (Homo sapiens, UniProt P43119). As to the kind of experiment: IC50 value was evaluated by measuring the displacement of [3H]iloprost from Prostaglandin I2 receptor. In short, it runs like this: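 Platelet plasma membranes (200 μg) incubated with 5 nM [3H]iloprost in 10 mM MgCl2, 1 mM EGTA, 50 mM Tris/HCl pH 7.4 at 0-4 °C for 90-120 min; diluted with ice-cold Tris buffer, rapidly filtered on GF/C, washed four times, bound radioactivity counted by scintillation; IC50 for displacement.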
In general terms: Displacement assays read how much labelled ligand stays bound in the presence of the test substance.

Sequence of Prostacyclin receptor (P43119 whole entry): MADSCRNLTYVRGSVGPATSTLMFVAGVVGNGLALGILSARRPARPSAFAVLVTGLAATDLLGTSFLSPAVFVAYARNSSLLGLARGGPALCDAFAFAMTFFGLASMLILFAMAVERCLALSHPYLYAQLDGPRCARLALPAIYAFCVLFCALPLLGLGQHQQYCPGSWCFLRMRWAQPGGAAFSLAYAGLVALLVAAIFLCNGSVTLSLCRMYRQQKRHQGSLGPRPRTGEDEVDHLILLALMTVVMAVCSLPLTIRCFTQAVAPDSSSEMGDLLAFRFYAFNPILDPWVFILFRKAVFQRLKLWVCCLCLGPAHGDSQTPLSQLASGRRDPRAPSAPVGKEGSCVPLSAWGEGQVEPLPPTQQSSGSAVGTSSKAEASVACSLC

With `O=C(O)CCCCCCCCn1cc(-c2ccccc2)c(-c2ccccc2)n1`, the results for the IC50 in the assay filed under Homo sapiens and at Prostacyclin receptor were 4.5 µM and 0.35 µM, respectively.

Turning to `O=C(O)CCCCCCCCn1nc(-c2ccccc2)c(-c2ccccc2)c1-c1ccccc1`, the results for the IC50 in the assay listed under Homo sapiens and on Prostacyclin receptor were 0.4 µM and 0.16 µM, respectively.

In turn, `NC(=O)CCCCCCCCn1nc(-c2ccccc2)c(-c2ccccc2)c1-c1ccccc1` had a half-maximal inhibitory concentration (IC50) in the assay filed under Homo sapiens of 33 µM.

Compound `CS(=O)(=O)NC(=O)CCCCCCCCn1nc(-c2ccccc2)c(-c2ccccc2)c1-c1ccccc1` showed a 50% inhibitory concentration (IC50) in the assay filed under Homo sapiens of 5.9 µM.

In turn, `c1ccc(-c2nn(CCCCCCCCc3nnn[nH]3)c(-c3ccccc3)c2-c2ccccc2)cc1` yielded a half-maximal inhibitory concentration (IC50) in the assay filed under Homo sapiens of 1.04 µM.

In the assay listed under Homo sapiens, `O=C(O)CCCCCCn1ncc(-c2ccccc2)c1-c1ccccc1` returned an IC50 greater than 92 µM.

As to `O=C(O)CCCCCCCCn1ncc(-c2ccccc2)c1-c1ccccc1`, the IC50 stood at 5.8 µM in the assay listed under Homo sapiens and 0.7 µM on Prostacyclin receptor.

With `O=C(O)COCCCCCCn1nc(-c2ccccc2)c(-c2ccccc2)c1-c1ccccc1`, the midpoint of inhibition in the assay listed under Homo sapiens, the IC50, lay at 0.44 µM.

Take `CC(C)(C)OC(=O)COCCCCCCn1nc(-c2ccccc2)c(-c2ccccc2)c1-c1ccccc1`: the IC50 in the assay listed under Homo sapiens was greater than 62 µM.

For the compound `O=C(O)CS(=O)(=O)CCCCCCn1nc(-c2ccccc2)c(-c2ccccc2)c1-c1ccccc1`, the IC50 in the assay filed under Homo sapiens was 22 µM.

On to `O=C(O)CCCCCCCCn1cc(-c2ccccc2)cn1`, for which the half-inhibitory concentration (IC50) is greater than 105 µM in the assay listed under Homo sapiens and greater than 10 µM on Prostacyclin receptor.

In turn, `CNC(=O)CCCCCCCCn1nc(-c2ccccc2)c(-c2ccccc2)c1-c1ccccc1` yielded an IC50 in the assay listed under Homo sapiens greater than 68 µM.

In the assay filed under Homo sapiens, `O=C(O)CCCCCCCCCn1nc(-c2ccccc2)c(-c2ccccc2)c1-c1ccccc1` displayed a concentration for half-maximal inhibition (IC50) of 5.5 µM.

Regarding `O=C(O)CCCCCCCCn1nc(-c2ccccc2)cc1-c1ccccc1`, the 50% inhibitory concentration (IC50) in the assay filed under Homo sapiens is greater than 66 µM; at Prostacyclin receptor, greater than 10 µM.

Consider `O=C(O)CCCCCCCCCn1ncc(-c2ccccc2)c1-c1ccccc1`, for which, in the assay filed under Homo sapiens, the IC50 is greater than 82 µM.

`O=C(O)CCCCCCCCCCn1nc(-c2ccccc2)c(-c2ccccc2)c1-c1ccccc1`: in the assay filed under Homo sapiens, 18.6 µM corresponded to half-maximal inhibition (IC50).

Take `O=C(O)CCCCCCCn1nc(-c2ccccc2)c(-c2ccccc2)c1-c1ccccc1`: the midpoint of inhibition in the assay listed under Homo sapiens, the IC50, lay at 3.4 µM.

`O=C(O)CSCCCCCCn1nc(-c2ccccc2)c(-c2ccccc2)c1-c1ccccc1` came in with a half-maximal inhibitory concentration (IC50) in the assay filed under Homo sapiens of 0.87 µM.

On to `O=C(O)CCCCCCCCCn1cc(-c2ccccc2)c(-c2ccccc2)n1`, for which the IC50 in the assay filed under Homo sapiens was greater than 81 µM.

Turning to `O=C(O)C[S+]([O-])CCCCCCn1nc(-c2ccccc2)c(-c2ccccc2)c1-c1ccccc1` (stereo not given), in the assay filed under Homo sapiens, it took 6.5 µM to reach half-maximal inhibition (IC50).

On to `CCc1c(-c2ccccc2)nn(CCCCCCCCC(=O)O)c1-c1ccccc1`, for which, in the assay filed under Homo sapiens, the IC50 is greater than 79 µM.

Compound `O=C(O)CCCCCCn1cc(-c2ccccc2)c(-c2ccccc2)n1` returned an IC50 in the assay filed under Homo sapiens greater than 92 µM.

Turning to `O=C(O)CCCCCCn1nc(-c2ccccc2)c(-c2ccccc2)c1-c1ccccc1`, in the assay filed under Homo sapiens, the IC50 was determined as 22.4 µM.

Compound `O=C(O)CCCCCn1nc(-c2ccccc2)c(-c2ccccc2)c1-c1ccccc1` showed a half-inhibitory concentration (IC50) in the assay filed under Homo sapiens greater than 78 µM.

With `O=C(O)CCCCCCCCn1nc(-c2ccccc2)c(Cc2ccccc2)c1-c1ccccc1`, the IC50 in the assay filed under Homo sapiens is greater than 68 µM.

In turn, `COC(=O)CCCCCCCCn1nc(-c2ccccc2)c(-c2ccccc2)c1-c1ccccc1` had an IC50 in the assay filed under Homo sapiens of 4.3 µM.

Take `O=C(O)CCCCCCCn1cc(-c2ccccc2)c(-c2ccccc2)n1`: the IC50 in the assay filed under Homo sapiens was greater than 85 µM.

Turning to `O=C(O)CCCCCCCn1ncc(-c2ccccc2)c1-c1ccccc1`, the half-maximal inhibitory concentration (IC50) turned out to be 1.5 µM in the assay filed under Homo sapiens and 0.16 µM at Prostacyclin receptor.

In turn, `N#CCCCCCCCCn1nc(-c2ccccc2)c(-c2ccccc2)c1-c1ccccc1` yielded a 50% inhibitory concentration (IC50) in the assay listed under Homo sapiens greater than 72 µM.

A word on the IC50: it is the midpoint of a concentration-inhibition curve. Read a high IC50 as lower potency.

The record behind these values is ChEMBL document CHEMBL1125296, “Structure-activity relationships associated with 3,4,5-triphenyl-1H-pyrazole-1-nonanoic acid, a nonprostanoid prostacyclin mimetic” (J Med Chem, 1992).
